From ChEMBL document CHEMBL1687698, “Discovery of INCB9471, a Potent, Selective, and Orally Bioavailable CCR5 Antagonist with Potent Anti-HIV-1 Activity” (ACS Med Chem Lett, 2010)
Activity calls are given as the source filed them. The calls are words filed in the database; no cut-off is given here.

Experiments:
[1] = biological target: T1, C-C chemokine receptor type 5 (Homo sapiens, UniProt P51681); assay: Displacement of [125I]MIP-1beta from CCR5 in IL-10-stimulated human monocytes; type: cell-based
T1 sequence (P51681 whole entry): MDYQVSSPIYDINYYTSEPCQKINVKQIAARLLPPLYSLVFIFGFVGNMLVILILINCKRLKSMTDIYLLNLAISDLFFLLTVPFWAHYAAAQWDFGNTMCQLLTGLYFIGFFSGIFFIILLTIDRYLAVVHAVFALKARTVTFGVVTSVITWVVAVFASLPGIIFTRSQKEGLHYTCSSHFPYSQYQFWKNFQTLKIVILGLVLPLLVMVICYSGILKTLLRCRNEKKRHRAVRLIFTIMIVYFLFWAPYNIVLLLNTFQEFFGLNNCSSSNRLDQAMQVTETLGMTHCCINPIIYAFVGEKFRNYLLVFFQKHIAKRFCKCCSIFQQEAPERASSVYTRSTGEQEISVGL

[2] = test system: Human immunodeficiency virus 1; assay: Antiviral activity against HIV-1 BaL infected in PHA-stimulated human PBMC cells assessed as viral p24 core protein level after 7 days by ELISA; type: functional, organism-based; conditions: Human immunodeficiency virus 1, BaL, 168 h
Procedure, shortened: (§1)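 Human PBMC activated with PHA, then infected with HIV-1 (ADA or BaL strain). Infectivity was read as viral p24 core protein in the culture supernatants.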

[3] = Half life in human in repeated dosing regimen; type: ADME, organism-based; conditions: in vivo
[4] = test system: Human immunodeficiency virus 1; assay: Antiviral activity against HIV-1 ADA infected in PHA-stimulated human PBMC cells assessed as viral p24 core protein level after 7 days by ELISA; type: functional, organism-based; conditions: Human immunodeficiency virus 1, ADA, 168 h; procedure, shortened: as §1
[5] = biological target: Voltage-gated inwardly rectifying potassium channel KCNH2 (Homo sapiens, UniProt Q12809); assay: Inhibition of human hERG
Sequence of Voltage-gated inwardly rectifying potassium channel KCNH2 (Q12809 whole entry): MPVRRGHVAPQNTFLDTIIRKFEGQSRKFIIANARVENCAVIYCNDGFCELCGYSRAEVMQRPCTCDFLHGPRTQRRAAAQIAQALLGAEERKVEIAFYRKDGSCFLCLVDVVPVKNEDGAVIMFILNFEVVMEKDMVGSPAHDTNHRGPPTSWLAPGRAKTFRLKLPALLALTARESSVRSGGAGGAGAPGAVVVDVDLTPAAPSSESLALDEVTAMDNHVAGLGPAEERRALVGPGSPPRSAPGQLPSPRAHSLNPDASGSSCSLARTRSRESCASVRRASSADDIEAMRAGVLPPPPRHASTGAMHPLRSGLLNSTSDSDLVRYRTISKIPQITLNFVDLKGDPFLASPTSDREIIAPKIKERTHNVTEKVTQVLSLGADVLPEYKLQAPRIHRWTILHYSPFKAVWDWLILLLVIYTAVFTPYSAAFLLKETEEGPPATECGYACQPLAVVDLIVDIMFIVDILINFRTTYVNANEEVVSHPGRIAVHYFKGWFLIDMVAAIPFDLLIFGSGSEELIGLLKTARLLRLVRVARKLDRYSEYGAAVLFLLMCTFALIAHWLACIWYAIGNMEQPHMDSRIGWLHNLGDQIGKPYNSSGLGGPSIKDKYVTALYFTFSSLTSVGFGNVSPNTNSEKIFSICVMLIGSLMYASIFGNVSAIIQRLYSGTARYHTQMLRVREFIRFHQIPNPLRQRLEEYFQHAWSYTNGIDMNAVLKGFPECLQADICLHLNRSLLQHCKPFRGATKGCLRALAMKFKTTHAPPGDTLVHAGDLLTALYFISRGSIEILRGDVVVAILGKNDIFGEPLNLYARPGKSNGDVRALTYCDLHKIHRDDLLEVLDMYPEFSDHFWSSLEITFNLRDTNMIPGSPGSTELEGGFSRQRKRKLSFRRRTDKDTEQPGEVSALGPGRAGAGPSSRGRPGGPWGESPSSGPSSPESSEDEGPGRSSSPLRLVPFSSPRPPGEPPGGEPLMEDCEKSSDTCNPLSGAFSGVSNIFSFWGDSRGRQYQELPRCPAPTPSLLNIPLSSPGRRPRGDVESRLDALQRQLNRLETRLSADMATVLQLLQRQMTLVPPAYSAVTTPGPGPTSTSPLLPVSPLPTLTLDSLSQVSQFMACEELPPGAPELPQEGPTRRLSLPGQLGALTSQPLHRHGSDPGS
Procedure, shortened: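 hERG potassium current was measured by patch clamp, and IC50 was derived from current inhibition.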

[6] = Systemic clearance in rat at 1 mg/kg, iv; type: ADME, organism-based; design: dose 1 mg/kg, route intravenous; conditions: in vivo
[7] = test system: Canis familiaris; assay: Volume of distribution in dog at 1 mg/kg, iv; type: ADME, organism-based, Canis lupus familiaris; design: dose 1 mg/kg, route intravenous; conditions: in vivo
[8] = test system: Human immunodeficiency virus 1; assay: Antiviral activity against HIV-1 R5 clade F infected in human PBMC cells; type: functional; conditions: Human immunodeficiency virus 1, R5 clade F
[9] = Cmax in dog at 20 mg/kg, po; type: ADME, organism-based, Canis lupus familiaris; design: dose 20 mg/kg, route oral; conditions: in vivo
[10] = Half life in dog at 1 mg/kg, iv; type: ADME, organism-based, Canis lupus familiaris; design: dose 1 mg/kg, route intravenous; conditions: in vivo
[11] = Tmax in rat at 20 mg/kg, po; type: ADME, organism-based; design: dose 20 mg/kg, route oral; conditions: in vivo
[12] = test system: Human immunodeficiency virus 1; assay: Antiviral activity against HIV-1 R5 clade G infected in human PBMC cells; type: functional; conditions: Human immunodeficiency virus 1, R5 clade G
[13] = biological target: T1, C-C chemokine receptor type 5; assay: Antagonist activity at CCR5 assessed as inhibition of ERK phosphorylation; type: functional
[14] = biological target: T1, C-C chemokine receptor type 5; assay: Antagonist activity at CCR5 assessed as inhibition of intracellular calcium mobilization; type: functional, cell-based
[15] = biological target: T1, C-C chemokine receptor type 5; assay: Antagonist activity at CCR5 assessed as inhibition of receptor internalization; type: functional
[16] = biological target: Cytochrome P450 2D6 (Homo sapiens, UniProt P10635); assay: Inhibition of CYP2D6; type: ADME
Sequence of Cytochrome P450 2D6 (P10635 whole entry): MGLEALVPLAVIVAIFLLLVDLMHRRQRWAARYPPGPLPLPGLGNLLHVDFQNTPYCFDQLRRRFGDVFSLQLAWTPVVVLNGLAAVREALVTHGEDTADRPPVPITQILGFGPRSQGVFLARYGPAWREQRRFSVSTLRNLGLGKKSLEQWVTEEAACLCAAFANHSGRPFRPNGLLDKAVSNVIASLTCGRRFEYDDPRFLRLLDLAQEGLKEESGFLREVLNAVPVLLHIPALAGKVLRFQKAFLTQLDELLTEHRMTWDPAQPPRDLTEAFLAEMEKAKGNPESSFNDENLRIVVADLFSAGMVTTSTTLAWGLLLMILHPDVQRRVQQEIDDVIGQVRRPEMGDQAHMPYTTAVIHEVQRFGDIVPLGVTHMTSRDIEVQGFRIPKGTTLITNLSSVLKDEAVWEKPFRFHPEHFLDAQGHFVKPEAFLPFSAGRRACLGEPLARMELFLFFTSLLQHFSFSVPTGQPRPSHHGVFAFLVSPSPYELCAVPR

[17] = biological target: T2, Cytochrome P450 1A2 (Homo sapiens, UniProt P05177); assay: Inhibition of CYP1A2; type: ADME
T2 sequence (P05177 whole entry): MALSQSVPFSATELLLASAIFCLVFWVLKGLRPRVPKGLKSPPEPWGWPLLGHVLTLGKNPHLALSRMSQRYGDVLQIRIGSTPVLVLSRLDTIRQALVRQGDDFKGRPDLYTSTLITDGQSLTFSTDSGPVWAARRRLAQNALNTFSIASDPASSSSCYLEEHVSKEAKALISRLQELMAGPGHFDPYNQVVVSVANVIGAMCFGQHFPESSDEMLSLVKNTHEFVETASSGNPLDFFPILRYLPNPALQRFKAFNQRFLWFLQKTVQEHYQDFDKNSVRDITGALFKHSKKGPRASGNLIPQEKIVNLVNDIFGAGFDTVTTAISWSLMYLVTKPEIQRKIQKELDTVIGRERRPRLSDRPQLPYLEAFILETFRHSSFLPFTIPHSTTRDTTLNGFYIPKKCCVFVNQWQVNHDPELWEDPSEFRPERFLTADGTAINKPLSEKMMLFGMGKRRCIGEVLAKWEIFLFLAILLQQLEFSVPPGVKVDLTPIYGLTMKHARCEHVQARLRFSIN

[18] = Half life in rat at 20 mg/kg, po; type: ADME, organism-based; design: dose 20 mg/kg, route oral; conditions: in vivo
[19] = Protein binding in human serum assessed as fraction unbound; type: ADME, cell-free
[20] = biological target: T1, C-C chemokine receptor type 5; assay: Activation of CCR5 in human PBMC cells; type: cell-based
[21] = AUC in dog at 1 mg/kg, iv; type: ADME, organism-based, Canis lupus familiaris; design: dose 1 mg/kg, route intravenous; conditions: plasma
[22] = test system: Human immunodeficiency virus 1; assay: Antiviral activity against HIV-1 R5 clade E infected in human PBMC cells; type: functional; conditions: Human immunodeficiency virus 1, R5 clade E
[23] = test system: Human immunodeficiency virus 1; assay: Antiviral activity against HIV-1 X4 infected in PBMC cells; type: functional, organism-based
[24] = biological target: Cytochrome P450 2C9 (Homo sapiens, UniProt P11712); assay: Inhibition of CYP2C9; type: ADME
Sequence of Cytochrome P450 2C9 (P11712 whole entry): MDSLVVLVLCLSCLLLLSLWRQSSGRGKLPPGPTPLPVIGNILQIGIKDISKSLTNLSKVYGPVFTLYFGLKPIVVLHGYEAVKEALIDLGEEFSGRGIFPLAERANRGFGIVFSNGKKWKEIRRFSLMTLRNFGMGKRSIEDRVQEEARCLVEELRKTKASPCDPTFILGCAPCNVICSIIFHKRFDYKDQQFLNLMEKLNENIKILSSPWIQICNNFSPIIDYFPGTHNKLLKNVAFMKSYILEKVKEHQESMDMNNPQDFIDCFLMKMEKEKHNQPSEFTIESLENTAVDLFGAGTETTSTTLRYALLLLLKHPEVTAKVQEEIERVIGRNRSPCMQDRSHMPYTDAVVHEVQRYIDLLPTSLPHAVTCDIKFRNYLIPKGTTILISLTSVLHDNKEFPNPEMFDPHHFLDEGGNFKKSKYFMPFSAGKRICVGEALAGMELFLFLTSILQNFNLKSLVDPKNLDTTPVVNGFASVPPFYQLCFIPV

[25] = test system: Rattus norvegicus; assay: Volume of distribution in rat at 1 mg/kg, iv; type: ADME, organism-based; design: dose 1 mg/kg, route intravenous; conditions: in vivo
[26] = Permeability across basolateral to apical side in human Caco2 cells; type: ADME, cell-based; conditions: Caco-2, read-out: permeability
[27] = Tmax in dog at 20 mg/kg, po; type: ADME, organism-based, Canis lupus familiaris; design: dose 20 mg/kg, route oral; conditions: in vivo
[28] = biological target: Cytochrome P450 2C19 (Homo sapiens, UniProt P33261); assay: Inhibition of CYP2C19; type: ADME
Sequence of Cytochrome P450 2C19 (P33261 whole entry): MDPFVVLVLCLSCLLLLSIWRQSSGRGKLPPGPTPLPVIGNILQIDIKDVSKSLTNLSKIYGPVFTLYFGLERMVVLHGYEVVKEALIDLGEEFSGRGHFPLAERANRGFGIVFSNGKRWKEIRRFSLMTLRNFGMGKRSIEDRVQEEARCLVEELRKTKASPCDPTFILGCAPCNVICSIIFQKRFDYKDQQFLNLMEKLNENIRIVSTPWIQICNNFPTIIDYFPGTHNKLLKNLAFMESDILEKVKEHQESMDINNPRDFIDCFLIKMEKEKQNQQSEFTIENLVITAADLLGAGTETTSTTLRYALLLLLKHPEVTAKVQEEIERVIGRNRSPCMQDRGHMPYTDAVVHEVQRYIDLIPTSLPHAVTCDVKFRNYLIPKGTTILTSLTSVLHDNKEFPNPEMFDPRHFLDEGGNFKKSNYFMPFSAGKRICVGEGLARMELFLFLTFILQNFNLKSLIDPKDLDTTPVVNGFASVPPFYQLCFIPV

[29] = test system: Human immunodeficiency virus 1; assay: Antiviral activity against HIV-1 R5 clade J infected in human PBMC cells; type: functional; conditions: Human immunodeficiency virus 1, R5 clade J
[30] = AUC in rat at 20 mg/kg, po; type: ADME, organism-based; design: dose 20 mg/kg, route oral; conditions: plasma
[31] = test system: Human immunodeficiency virus 1; assay: Antiviral activity against HIV-1 R5 clade A infected in human PBMC cells; type: functional; conditions: Human immunodeficiency virus 1, R5 clade A
[32] = Half life in dog at 20 mg/kg, po; type: ADME, organism-based, Canis lupus familiaris; design: dose 20 mg/kg, route oral; conditions: in vivo
[33] = test system: Human immunodeficiency virus 1; assay: Antiviral activity against HIV-1 R5 clade B infected in human PBMC cells; type: functional; conditions: Human immunodeficiency virus 1, R5 clade B
[34] = Systemic clearance in dog at 1 mg/kg, iv; type: ADME, organism-based, Canis lupus familiaris; design: dose 1 mg/kg, route intravenous; conditions: in vivo
[35] = Oral bioavailability in rat at 20 mg/kg; type: ADME, organism-based; conditions: in vivo
[36] = Cmax in rat at 20 mg/kg, po; type: ADME, organism-based; design: dose 20 mg/kg, route oral; conditions: in vivo
[37] = Induction of Cytochrome P450 up to 30 uM; type: ADME
[38] = test system: Human immunodeficiency virus 1; assay: Antiviral activity against HIV-1 R5 clade C infected in human PBMC cells; type: functional; conditions: Human immunodeficiency virus 1, R5 clade C
[39] = biological target: Cytochrome P450 3A4 (Homo sapiens, UniProt P08684); assay: Inhibition of CYP3A4; type: ADME
Sequence of Cytochrome P450 3A4 (P08684 whole entry): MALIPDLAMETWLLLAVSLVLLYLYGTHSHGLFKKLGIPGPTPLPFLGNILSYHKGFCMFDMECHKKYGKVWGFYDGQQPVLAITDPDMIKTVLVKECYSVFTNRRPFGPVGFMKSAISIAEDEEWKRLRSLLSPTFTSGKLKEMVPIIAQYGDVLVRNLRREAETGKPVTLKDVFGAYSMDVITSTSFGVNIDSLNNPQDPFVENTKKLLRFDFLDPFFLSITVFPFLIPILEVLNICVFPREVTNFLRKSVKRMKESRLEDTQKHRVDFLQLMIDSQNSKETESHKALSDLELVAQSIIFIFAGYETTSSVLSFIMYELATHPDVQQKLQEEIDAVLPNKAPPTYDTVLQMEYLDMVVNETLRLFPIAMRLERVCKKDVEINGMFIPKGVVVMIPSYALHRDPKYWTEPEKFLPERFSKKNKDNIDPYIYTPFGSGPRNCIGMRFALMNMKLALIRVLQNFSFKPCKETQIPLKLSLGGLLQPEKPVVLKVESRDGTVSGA

[40] = Half life in rat at 1 mg/kg, iv; type: ADME, organism-based; design: dose 1 mg/kg, route intravenous; conditions: in vivo
[41] = Plasma concentration in rat at 20 mg/kg, po after 24 hrs; type: ADME, organism-based; design: dose 20 mg/kg, route oral
[42] = Oral bioavailability in dog at 20 mg/kg; type: ADME, organism-based, Canis lupus familiaris; conditions: in vivo
[43] = AUC in rat at 1 mg/kg, iv; type: ADME, organism-based; design: dose 1 mg/kg, route intravenous; conditions: plasma
[44] = test system: Human immunodeficiency virus 1; assay: Antiviral activity against HIV-1 R5 clade D infected in human PBMC cells; type: functional; conditions: Human immunodeficiency virus 1, R5 clade D
[45] = AUC in dog at 20 mg/kg, po; type: ADME, organism-based, Canis lupus familiaris; design: dose 20 mg/kg, route oral; conditions: plasma

Cc1ncnc(C)c1C(=O)N1CCC(C)(N2CCN(C3CCc4cc(C(F)(F)F)ccc43)[C@@H](C)C2)CC1 (single isomer, unassigned)
IC50 [1]: 5 nM | IC50 [2]: 19 nM

COC[C@@H](c1ccc(C(F)(F)F)cc1)N1CCN(C2(C)CCN(C(=O)c3c(C)ncnc3C)CC2)C[C@@H]1C [VICRIVIROC]
half-life [3]: 1680 min | IC50 [4]: 0.56 nM | IC50 [2]: 0.23 nM

CCO[C@H]1Cc2cc(C(F)(F)F)ccc2[C@@H]1N1CCN(C2(C)CCN(C(=O)c3c(C)ncnc3C)CC2)C[C@@H]1C
IC50 [1]: > 1000 nM

Cc1ncnc(C)c1C(=O)N1CCC(C)(N2CCN([C@H]3c4ccc(C(F)(F)F)cc4C[C@@H]3O)[C@@H](C)C2)CC1
IC50 [1]: > 1000 nM

CO[C@H]1Cc2cc(C(F)(F)F)ccc2[C@@H]1N1CCN(C2(C)CCN(C(=O)c3c(C)ncnc3C)CC2)C[C@@H]1C
IC50 [1]: > 1000 nM

Cc1ncnc(C)c1C(=O)N1CCC(C)(N2CCN([C@@H]3c4ccc(C(F)(F)F)cc4C[C@H]3O)[C@@H](C)C2)CC1
IC50 [1]: 211 nM

CO[C@@H]1Cc2cc(C(F)(F)F)ccc2[C@H]1N1CCN(C2(C)CCN(C(=O)c3c(C)ncnc3C)CC2)C[C@@H]1C
IC50 [4]: 12 nM | IC50 [1]: 4.6 nM | IC50 [2]: 11 nM

Cc1ncnc(C)c1C(=O)N1CCC(C)(N2CCN(C3CCc4cc(Br)ccc43)[C@@H](C)C2)CC1 (single isomer, unassigned; diastereomer 1)
IC50 [1]: 3.9 nM | IC50 [2]: 334 nM

Cc1ncnc(C)c1C(=O)N1CCC(C)(N2CCN(C3CCc4cc(Br)ccc43)[C@@H](C)C2)CC1 (mixture of isomers)
IC50 [1]: 190 nM

CCO[C@@H]1Cc2cc(C(F)(F)F)ccc2[C@H]1N1CCN(C2(C)CCN(C(=O)c3c(C)ncnc3C)CC2)C[C@@H]1C [INCB-9471]
IC50 [5]: 4.5 µM | clearance [6]: 10.3 mL/min/kg | Vd [7]: 3.8 L/kg | IC90 [8]: 9 nM | Cmax [9]: 14 µM | half-life [10]: 660 min | Tmax [11]: 3 h | IC90 [12]: 9 nM | half-life [3]: 3480 min | IC50 [13]: 3 nM | IC50 [14]: 16 nM | IC50 [15]: 1.5 nM | IC50 [16]: > 25 µM | IC50 [17]: > 25 µM | half-life [18]: 720 min | fraction unbound [19]: 0.16 | Kd [20]: 3.1 nM | AUC [21]: 7.85 µM·h | IC90 [22]: 9 nM | Activity [23]: inactive | IC50 [24]: > 25 µM | Vd [25]: 4.1 L/kg | Papp B→A [26]: 16.5 ×10⁻⁶ cm/s | Tmax [27]: 30 min | IC50 [4]: 0.36 nM | IC50 [28]: > 25 µM | IC90 [29]: 9 nM | AUC [30]: 55.2 µM·h | IC90 [31]: 9 nM | half-life [32]: 1020 min | IC90 [33]: 9 nM | clearance [34]: 3.33 mL/min/kg | bioavailability [35]: 100% | Cmax [36]: 4.07 µM | Activity [37]: Not Active | IC90 [38]: 9 nM | IC50 [39]: > 25 µM | half-life [40]: 360 min | IC50 [1]: 6.5 nM | concentration at 24 h [41]: 1090 nM | bioavailability [42]: 95% | AUC [43]: 2.9 µM·h | IC90 [44]: 9 nM | IC50 [2]: 0.16 nM | AUC [45]: 150 µM·h
